≈ marks a conversion by molar mass, not a printed value. Calls of active or inactive are those of the source. The rule behind the calls is not given here.
How the values were obtained:
Bacillus subtilis [1] = assay: Antimicrobial activity against Bacillus subtilis MTCC 1789 at 10 ug/ml after 24 hrs by agar diffusion method; format: functional
How it was run: (§1)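 Agar well diffusion on Mueller Hinton agar. Plates were seeded with bacterial suspension in sterile 0.85% saline at 10⁵ cfu/mL. Compound dilutions in 1% DMSO went into 6 mm wells, with DMSO alone as control. Plates were incubated 24 h at 37 ± 0.5 °C, and the zone of inhibition was measured in mm.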

Pseudomonas aeruginosa [2] = assay: Antimicrobial activity against Pseudomonas aeruginosa MTCC 2488 at 10 ug/ml after 24 hrs by agar diffusion method; format: functional; how it was run: as §1
Aspergillus flavus [3] = assay: Antimicrobial activity against Aspergillus flavus MTCC 2501 at 30 ug/ml after 48 hrs by agar diffusion method; format: functional, organism-based
How it was run: (§2)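 Agar well diffusion on Sabouraud dextrose agar. Plates were spread with fungal spore suspension in sterile distilled water adjusted to 10⁶ cfu/mL. Compound dilutions in 1% DMSO went into 6 mm wells, with DMSO alone as control. Plates were incubated 48 h at 28 ± 0.2 °C, and the inhibition zone was read in mm.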

Proteus vulgaris [4] = assay: Antimicrobial activity against Proteus vulgaris MTCC 1771 at 10 ug/ml after 24 hrs by agar diffusion method; format: functional; how it was run: as §1
Trichoderma viride [5] = assay: Antimicrobial activity against Trichoderma viride MTCC 167 at 30 ug/ml after 48 hrs by agar diffusion method; format: functional, organism-based; how it was run: as §2
Klebsiella pneumoniae [6] = assay: Antimicrobial activity against Klebsiella pneumoniae NCIM 2957 at 10 ug/ml after 24 hrs by agar diffusion method; format: functional; how it was run: as §1
Staphylococcus aureus [7] = assay: Antimicrobial activity against Staphylococcus aureus MTCC 96 at 10 ug/ml after 24 hrs by agar diffusion method; format: functional; how it was run: as §1
Candida albicans [8] = assay: Antimicrobial activity against Candida albicans MTCC 227 at 30 ug/ml after 48 hrs by agar diffusion method; format: functional, organism-based; how it was run: as §2
Serratia marcescens [9] = assay: Antimicrobial activity against Serratia marcescens MTCC 86 at 10 ug/ml after 24 hrs by agar diffusion method; format: functional; how it was run: as §1
Aspergillus niger [10] = assay: Antimicrobial activity against Aspergillus niger MTCC 1781 at 30 ug/ml after 48 hrs by agar diffusion method; format: functional, organism-based; how it was run: as §2
Priestia megaterium [11] = assay: Antimicrobial activity against Bacillus megaterium MTCC 1684 at 10 ug/ml after 24 hrs by agar diffusion method; format: functional; how it was run: as §1
Penicillium chrysogenum [12] = assay: Antimicrobial activity against Penicillium chrysogenum MTCC 1996 at 30 ug/ml after 48 hrs by agar diffusion method; format: functional, organism-based; how it was run: as §2
Escherichia coli [13] = assay: Antimicrobial activity against Escherichia coli MTCC 1650 at MIC after 24 hrs by agar diffusion method; format: functional
How it was run: (§3)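 Agar well diffusion on Mueller Hinton agar seeded with 0.1 mL of a 10⁵ cfu/mL bacterial suspension in 0.85% sterile saline. 6 mm wells received 0.1 mL of each compound dilution in DMSO (1% DMSO; DMSO alone as control). Plates were incubated 24 h at 37 ± 0.5 °C. Read-out was zone of inhibition in mm. MIC was taken as the lowest concentration giving complete growth inhibition.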

Priestia megaterium [14] = assay: Antimicrobial activity against Bacillus megaterium MTCC 1684 at MIC after 24 hrs by agar diffusion method; format: functional; how it was run: as §3
Trichoderma viride [15] = assay: Antimicrobial activity against Trichoderma viride MTCC 167 after 48 hrs; format: functional; settings: MTCC 167, 48 h
How it was run: (§4)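 Fungal spore suspensions in sterile distilled water were adjusted to 10⁶ cfu/mL, and 0.1 mL was spread on Sabouraud dextrose agar. 6 mm wells were filled with 0.1 mL of compound dilution in DMSO (1% DMSO; DMSO-only control). Plates were incubated 48 h at 28 ± 0.2 °C, and inhibition zones were measured in mm. MIC was the lowest concentration completely inhibiting growth.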

Serratia marcescens [16] = assay: Antimicrobial activity against Serratia marcescens MTCC 86 at MIC after 24 hrs by agar diffusion method; format: functional; how it was run: as §3
Candida albicans [17] = assay: Antimicrobial activity against Candida albicans MTCC 227 at MIC after 48 hrs by agar diffusion method; format: functional; how it was run: as §4
Bacillus subtilis [18] = assay: Antimicrobial activity against Bacillus subtilis MTCC 1789 at MIC after 24 hrs by agar diffusion method; format: functional; how it was run: as §3
Proteus vulgaris [19] = assay: Antimicrobial activity against Proteus vulgaris MTCC 1771 after 24 hrs; format: functional; settings: MTCC 1771, 24 h; how it was run: as §3
Proteus vulgaris [20] = assay: Antimicrobial activity against Proteus vulgaris MTCC 1771 at MIC after 24 hrs by agar diffusion method; format: functional; how it was run: as §3
Aspergillus flavus [21] = assay: Antimicrobial activity against Aspergillus flavus MTCC 2501 after 48 hrs; format: functional; settings: MTCC 2501, 48 h; how it was run: as §4
Serratia marcescens [22] = assay: Antimicrobial activity against Serratia marcescens MTCC 86 after 24 hrs; format: functional; settings: MTCC 86, 24 h; how it was run: as §3
Pseudomonas aeruginosa [23] = assay: Antimicrobial activity against Pseudomonas aeruginosa MTCC 2488 after 24 hrs; format: functional; settings: MTCC 2488, 24 h; how it was run: as §3
Klebsiella pneumoniae [24] = assay: Antimicrobial activity against Klebsiella pneumoniae NCIM 2957 at MIC after 24 hrs by agar diffusion method; format: functional; how it was run: as §3
Penicillium chrysogenum [25] = assay: Antimicrobial activity against Penicillium chrysogenum MTCC 1996 at MIC after 48 hrs by agar diffusion method; format: functional; how it was run: as §4
Escherichia coli [26] = assay: Antimicrobial activity against Escherichia coli MTCC 1650 after 24 hrs; format: functional; settings: MTCC 1650, 24 h; how it was run: as §3
Staphylococcus aureus [27] = assay: Antimicrobial activity against Staphylococcus aureus MTCC 96 after 24 hrs; format: functional; settings: MTCC 96, 24 h; how it was run: as §3
Staphylococcus aureus [28] = assay: Antimicrobial activity against Staphylococcus aureus MTCC 96 at MIC after 24 hrs by agar diffusion method; format: functional; how it was run: as §3
Aspergillus flavus [29] = assay: Antimicrobial activity against Aspergillus flavus MTCC 2501 at MIC after 48 hrs by agar diffusion method; format: functional; how it was run: as §4
Aspergillus niger [30] = assay: Antimicrobial activity against Aspergillus niger MTCC 1781 after 48 hrs; format: functional; settings: MTCC 1781, 48 h; how it was run: as §4
Bacillus subtilis [31] = assay: Antimicrobial activity against Bacillus subtilis MTCC 1789 after 24 hrs; format: functional; settings: MTCC 1789, 24 h; how it was run: as §3
Pseudomonas aeruginosa [32] = assay: Antimicrobial activity against Pseudomonas aeruginosa MTCC 2488 at MIC after 24 hrs by agar diffusion method; format: functional; how it was run: as §3
Klebsiella pneumoniae [33] = assay: Antimicrobial activity against Klebsiella pneumoniae NCIM 2957 after 24 hrs; format: functional; settings: NCIM 2957, 24 h; how it was run: as §3
Candida albicans [34] = assay: Antimicrobial activity against Candida albicans MTCC 227 after 48 hrs; format: functional; settings: MTCC 227, 48 h; how it was run: as §4
Trichoderma viride [35] = assay: Antimicrobial activity against Trichoderma viride MTCC 167 at MIC after 48 hrs by agar diffusion method; format: functional; how it was run: as §4
Priestia megaterium [36] = assay: Antimicrobial activity against Bacillus megaterium MTCC 1684 after 24 hrs; format: functional; settings: MTCC 1684, 24 h; how it was run: as §3
Aspergillus niger [37] = assay: Antimicrobial activity against Aspergillus niger MTCC 1781 at MIC after 48 hrs by agar diffusion method; format: functional; how it was run: as §4
Penicillium chrysogenum [38] = assay: Antimicrobial activity against Penicillium chrysogenum MTCC 1996 after 48 hrs; format: functional; settings: MTCC 1996, 48 h; how it was run: as §4

For CN(C)[C@@H]1C(O)=C(C(N)=O)C(=O)[C@@]2(O)C(O)=C3C(=O)c4c(O)cccc4[C@@](C)(O)[C@H]3C[C@@H]12 [TETRACYCLINE], the zone of inhibition at 10 µg/mL (Bacillus subtilis [1]; MTCC 1789, 24 h, read-out: IZ) was 20 mm, the zone of inhibition at 10 µg/mL (Pseudomonas aeruginosa [2]; MTCC 2488, 24 h, read-out: IZ) was 32 mm and the “inhibition zone (IZ)” value (Aspergillus flavus [3]) was “inactive”. The zone of inhibition at 10 µg/mL (Proteus vulgaris [4]; MTCC 1771, 24 h, read-out: IZ) was 20 mm, the “inhibition zone (IZ)” value (Trichoderma viride [5]) was “inactive” and the zone of inhibition at 10 µg/mL (Klebsiella pneumoniae [6]; NCIM 2957, 24 h, read-out: IZ) was 17 mm. The zone of inhibition at 10 µg/mL (Staphylococcus aureus [7]; MTCC 96, 24 h, read-out: IZ) was 25 mm, the “inhibition zone (IZ)” value (Candida albicans [8]) was “inactive” and the zone of inhibition at 10 µg/mL (Serratia marcescens [9]; MTCC 86, 24 h, read-out: IZ) was 15 mm. The “inhibition zone (IZ)” value (Aspergillus niger [10]) was “inactive”, the zone of inhibition at 10 µg/mL (Priestia megaterium [11]; MTCC 1684, 24 h, read-out: IZ) was 27 mm and the “inhibition zone (IZ)” value (Penicillium chrysogenum [12]) was “inactive”.

In the case of Nc1n[nH]c2nc3scc(-c4ccc(O)cc4)n3c(=O)c12, the “inhibition zone (IZ)” value (Escherichia coli [13]) is reported as “inactive”, the “inhibition zone (IZ)” value (Priestia megaterium [14]) is reported as “inactive” and the MIC (Trichoderma viride [15]) is reported as 250 µg/mL (≈ 835 µM). The “inhibition zone (IZ)” value (Serratia marcescens [16]) was 17 mm, the “inhibition zone (IZ)” value (Candida albicans [17]) was “inactive” and the “inhibition zone (IZ)” value (Bacillus subtilis [18]) was 12 mm. For the same compound, the MIC (Proteus vulgaris [19]) was 50 µg/mL (≈ 167 µM), the “inhibition zone (IZ)” value (Proteus vulgaris [20]) was 14 mm and the MIC (Aspergillus flavus [21]) was 250 µg/mL (≈ 835 µM). The MIC (Serratia marcescens [22]) was 50 µg/mL (≈ 167 µM), the MIC (Pseudomonas aeruginosa [23]) was 50 µg/mL (≈ 167 µM) and the “inhibition zone (IZ)” value (Klebsiella pneumoniae [24]) was 11 mm. The “inhibition zone (IZ)” value (Penicillium chrysogenum [25]) was 29 mm, the MIC (Escherichia coli [26]) was 50 µg/mL (≈ 167 µM) and the MIC (Staphylococcus aureus [27]) was 50 µg/mL (≈ 167 µM). For the same compound, the “inhibition zone (IZ)” value (Staphylococcus aureus [28]) was 30 mm, the “inhibition zone (IZ)” value (Aspergillus flavus [29]) was 21 mm and the MIC (Aspergillus niger [30]) was 250 µg/mL (≈ 835 µM). The MIC (Bacillus subtilis [31]) was 50 µg/mL (≈ 167 µM), the “inhibition zone (IZ)” value (Pseudomonas aeruginosa [32]) was 25 mm and the MIC (Klebsiella pneumoniae [33]) was 50 µg/mL (≈ 167 µM). For the same compound, the MIC (Candida albicans [34]) was 250 µg/mL (≈ 835 µM), the “inhibition zone (IZ)” value (Trichoderma viride [35]) was 26 mm and the MIC (Priestia megaterium [36]) was 50 µg/mL (≈ 167 µM). For the same compound, the “inhibition zone (IZ)” value (Aspergillus niger [37]) was 16 mm and the MIC (Penicillium chrysogenum [38]) was 250 µg/mL (≈ 835 µM).

With NYSTATIN the “inhibition zone (IZ)” value (Bacillus subtilis [1]) was “inactive”, the “inhibition zone (IZ)” value (Pseudomonas aeruginosa [2]) was “inactive” and the inhibition zone (IZ) (Aspergillus flavus [3]) was 14 mm. The “inhibition zone (IZ)” value (Proteus vulgaris [4]) was “inactive”, the inhibition zone (IZ) (Trichoderma viride [5]) was 18 mm and the “inhibition zone (IZ)” value (Klebsiella pneumoniae [6]) was “inactive”. The “inhibition zone (IZ)” value (Staphylococcus aureus [7]) was “inactive”, the inhibition zone (IZ) (Candida albicans [8]) was 17 mm and the “inhibition zone (IZ)” value (Serratia marcescens [9]) was “inactive”. For the same compound, the inhibition zone (IZ) (Aspergillus niger [10]) was 14 mm, the “inhibition zone (IZ)” value (Priestia megaterium [11]) was “inactive” and the inhibition zone (IZ) (Penicillium chrysogenum [12]) was 17 mm.

Reference: ChEMBL document CHEMBL1157032, “Synthesis and antimicrobial activity of novel pyrazolo[3,4-d]pyrimidin derivatives” (2010)
